Results from different studies.
Protocols differ between the studies behind these lines.
Target: Serine/threonine-protein kinase PknB (pknB, Mycobacterium tuberculosis, UniProt P9WI81)

SMILES | read-out | method | tested at | remaining binding
CN(C)CC#Cc1ccc(OCCCc2sc(N3CCc4cccc(C(=O)Nc5nc6ccccc6s5)c4C3)nc2C(=O)O)c(F)c1 | cell-free assay | competition with immobilised ligand | 1 µM | 100%
C[C@@H]1CCN(c2nccc(-c3cnn4ncccc34)n2)C1 | binding |  | 1 µM | 100%
c1cncc(-c2cccc(Nc3nccc(NC4CCCCC4)n3)c2)c1 | binding | competition with immobilised ligand | 10 µM | 89%
O=C(NCCCC1CCCCC1)c1ccc(CNC(=O)c2cnn(-c3ccccc3)c2C(F)(F)F)cc1 | cell-free assay | competition with immobilised ligand | 0.1 µM | 100%
O=C(NCC1CCOCC1)c1n[nH]cc1NC(=O)c1c(F)cccc1F | binding | competition with immobilised ligand | 1 µM | 99%
CN(C)c1ncc(F)c(-c2cnn3ncccc23)n1 | binding |  | 1 µM | 87%
COc1cnc(Nc2cccc(S(N)(=O)=O)c2)nc1N1CCN(c2ccccc2)CC1 | binding | competition with immobilised ligand | 1 µM | 99%
CCN1CCN(Cc2ccc(C(=O)Nc3ccc(C)c(Oc4ccc5c(c4)CC(=O)N5)c3)cc2C(F)(F)F)CC1 | binding | competition with immobilised ligand | 1 µM | 100%
O=C(Nc1cccnn1)N1CCC(=Cc2cccc(Oc3ccc(C(F)(F)F)cn3)c2)CC1 | cell-free assay | competition with immobilised ligand | 1 µM | 95%
COc1cnc(Nc2cccc(S(N)(=O)=O)c2)nc1N1CCN(c2ccccc2)C(=O)C1 | binding | competition with immobilised ligand | 1 µM | 86%
CNC(=O)Nc1ccc2c(c1)[C@@]1(CC2)OC(=O)N(CC(=O)N(Cc2ccc(F)cc2)[C@@H](C)C(F)(F)F)C1=O | cell-free assay | competition with immobilised ligand | 1 µM | 84%
N[C@@H]1CCN(c2nccc(-c3cnn4ncccc34)n2)C1 | binding |  | 1 µM | 100%
COc1cc(-c2cn(C3CCc4c(F)cccc4N(CC(F)(F)F)C3=O)nn2)ccc1-n1cnc(C)c1 (stereo not drawn) | cell-free assay | competition with immobilised ligand | 1 µM | 82%
c1cnn2ncc(-c3ccnc(N4CCC45COC5)n3)c2c1 | binding |  | 1 µM | 79%
Nc1ncc2c(n1)-c1c([nH]c3ccc(C#CC4CC4)cc13)CCCC2 | binding | competition with immobilised ligand | 1 µM | 90%
